Measurements published in ChEMBL document CHEMBL1136952, “Inhibition of staphyloxanthin virulence factor biosynthesis in Staphylococcus aureus: in vitro, in vivo, and crystallographic results” (J Med Chem, 2009).

How the values were obtained:
[1] = biological target: T1, 4,4'-diapophytoene synthase (Staphylococcus aureus, UniProt A9JQL9); experiment: Inhibition of Staphylococcus aureus histidine tagged dehydrosqualene synthase expressed in Escherichia coli BL21 (DE3) cells by continuous spectrophotometric assay
T1 sequence (A9JQL9 whole entry): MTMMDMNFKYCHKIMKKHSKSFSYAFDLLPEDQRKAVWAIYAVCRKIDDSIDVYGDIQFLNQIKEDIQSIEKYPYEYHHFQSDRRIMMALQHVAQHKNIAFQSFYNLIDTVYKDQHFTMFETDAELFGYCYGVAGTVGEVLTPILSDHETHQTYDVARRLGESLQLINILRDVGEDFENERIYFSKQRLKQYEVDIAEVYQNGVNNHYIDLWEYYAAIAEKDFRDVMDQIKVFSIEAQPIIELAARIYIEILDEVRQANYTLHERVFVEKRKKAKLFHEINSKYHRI
In short: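 His-tagged CrtM purified on Ni-NTA. Compounds were preincubated with 2 μg enzyme for 30 min at 20 °C. Phosphate release was followed continuously by a coupled spectrophotometric assay. IC50 came from a dose-response fit, and Ki was derived from IC50, substrate concentration and the CrtM kinetic constant.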

Staphylococcus aureus = experiment: Inhibition of staphyloxanthin biosynthesis in Staphylococcus aureus isolate Pig1 after 72 hrs by spectrophotometry; format: functional, organism-based; details: isolate Pig1, PIG1, 72 h
In short: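 Bacteria were grown in Todd-Hewitt broth with compound for 72 h, in duplicate. Cells were then centrifuged and washed twice in PBS. Pigment was extracted with MeOH and read by OD at 450 nm. IC50 came from a dose-response fit of the OD data.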

Squalene synthase = biological target: T2, Squalene synthase (Homo sapiens, UniProt P37268); experiment: Inhibition of human recombinant squalene synthase expressed in Escherichia coli cells assessed as conversion of [3H]FPP to squalene by liquid scintillation
T2 sequence (P37268 whole entry): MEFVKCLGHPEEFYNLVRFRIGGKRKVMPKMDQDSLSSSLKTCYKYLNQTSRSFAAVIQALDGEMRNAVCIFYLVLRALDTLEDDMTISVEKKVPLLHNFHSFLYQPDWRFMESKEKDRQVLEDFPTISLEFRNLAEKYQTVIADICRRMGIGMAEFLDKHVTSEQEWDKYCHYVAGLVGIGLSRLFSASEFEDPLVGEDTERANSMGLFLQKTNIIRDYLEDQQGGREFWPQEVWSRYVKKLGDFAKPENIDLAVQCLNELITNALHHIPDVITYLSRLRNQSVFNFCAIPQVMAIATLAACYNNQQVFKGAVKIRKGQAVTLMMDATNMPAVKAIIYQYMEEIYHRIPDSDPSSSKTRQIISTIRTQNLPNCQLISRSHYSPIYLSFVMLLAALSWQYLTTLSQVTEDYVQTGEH

MCF7 = experiment: Cytotoxicity against human MCF7 cells after 4 days by MTT assay; format: cell-based; details: MCF7, 96 h
In short: (§1)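 Cell lines from the National Cancer Institute, grown in RPMI-1640 with 10% FBS and 2 mM L-glutamine at 37 °C, 5% CO2. Seeded 5000 cells/well with compound half-log serially diluted (0.316 mM to 0.1 pM). Incubated 4 days. Viability read by MTT. IC50 from dose-response fit of OD data.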

NCI-H460 = experiment: Cytotoxicity against human NCI-H460 cells after 4 days by MTT assay; format: cell-based; details: NCI-H460, 96 h; in short: as §1
SF-268 = experiment: Cytotoxicity against human SF268 cells after 4 days by MTT assay; format: cell-based; details: SF-268, 96 h; in short: as §1

Compound	Ki [1]	IC50 (Staphylococcus aureus)	IC50 (Squalene synthase)	IC50 (MCF7)	IC50 (NCI-H460)	IC50 (SF-268)
O=C(CP(=O)(O)O)NCCCc1cccc(Oc2ccc(Cl)c(Cl)c2)c1	30 nM	0.04 µM	740 nM	> 300 µM	> 300 µM	> 300 µM
O=C(CP(=O)(O)O)OCCCc1cccc(Oc2ccccc2)c1	5700 nM	> 500 µM	> 30000 nM	69 µM	86 µM	–
O=C(NO)C(CCCc1cccc(Oc2ccccc2)c1)P(=O)(O)O (stereo not drawn)	4100 nM	4.2 µM	300 nM	> 300 µM	> 300 µM	> 300 µM
CC(C)(C(=O)NCCCc1cccc(Oc2ccccc2)c1)P(=O)(O)O	960 nM	> 500 µM	520 nM	> 300 µM	> 300 µM	> 300 µM
O=C(CP(=O)(O)O)N(O)CCCc1cccc(Oc2ccc(Cl)c(Cl)c2)c1	320 nM	0.042 µM	1600 nM	> 300 µM	> 300 µM	> 300 µM
O=C(CP(=O)(O)O)NCCCCc1cccc(Oc2ccccc2)c1	5300 nM	35 µM	> 30000 nM	> 300 µM	> 300 µM	> 300 µM
O=C(CCCCc1cccc(Oc2ccccc2)c1)CP(=O)(O)O	> 7000 nM	28 µM	20000 nM	135 µM	191 µM	–
Cc1ccc(-c2ccc(CCCN(O)C(=O)CP(=O)(O)O)cc2)cc1	> 7000 nM	4.1 µM	> 30000 nM	266 µM	284 µM	–
O=C(CP(=O)([O-])[O-])NCCCc1cccc(Oc2ccccc2)c1.[K+].[K+]	–	0.008 µM	530 nM	> 300 µM	> 300 µM	> 300 µM
O=C(CP(=O)(O)O)NCCc1cccc(Oc2ccccc2)c1	1500 nM	3 µM	6200 nM	> 300 µM	> 300 µM	> 300 µM
O=C(CS(=O)(=O)O)NCCCc1cccc(Oc2ccccc2)c1	810 nM	15 µM	> 30000 nM	> 300 µM	> 300 µM	> 300 µM
O=C(O)CC(=O)NCCCc1cccc(Oc2ccccc2)c1	> 7000 nM	200 µM	> 30000 nM	283 µM	306 µM	306 µM
O=C(CP(=O)(O)O)NCCCc1cccc(Oc2ccc(Cl)cc2)c1	70 nM	0.028 µM	1100 nM	> 300 µM	> 300 µM	> 300 µM
CN(CCCc1cccc(Oc2ccccc2)c1)C(=O)CP(=O)(O)O	910 nM	8.6 µM	1000 nM	> 300 µM	> 300 µM	> 300 µM
O=P(O)(O)CS(=O)(=O)NCCCc1cccc(Oc2ccccc2)c1	> 7000 nM	> 500 µM	> 30000 nM	> 300 µM	> 300 µM	> 300 µM
O=C(CP(=O)(O)O)NCCCc1ccc(-c2ccccc2)cc1	810 nM	5 µM	> 30000 nM	> 300 µM	> 300 µM	> 300 µM
O=C(CP(=O)(O)O)N(O)CCCc1cccc(Oc2ccccc2)c1	320 nM	0.11 µM	30000 nM	> 300 µM	> 300 µM	> 300 µM
